Experimental data taken from PubChem BioAssay.
Activity calls are given as the source filed them.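 The calls were made as follows, unless noted: active = potentiation averaged over duplicate wells exceeding buffer-only control mean by more than 3 SD; inactive = the rest.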

System: not listed separately
Assay: thallium flux activation in parental CHO cells, counter-screen for KCNQ1 potentiator project (AID 493006;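 active = duplicate-averaged activation above buffer control mean plus 5 SD of those controls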)
Settings: parental CHO-K1 cells, FluxOR thallium flux, at 10 µM; hits give high values
Method in brief: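 Assay system: Untransfected host CHO-K1 cells with FluxOR thallium dye | Probe or stimulus: Potassium/thallium depolarization pulse | Schedule: Overnight 37 °C plating, 90 min RT dye, 20 min compound | Detection: Kinetic thallium-flux fluorescence | Read-out: Max-minus-min fluorescence over baseline, percent of buffer-to-R-L3 span | Benchmarks: Low control buffer, high control R-L3 activator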
In the case of `COC(=O)c1sc(NC(=S)NC(=O)c2cccc(C)c2)nc1C`, the outcome is reported as “inactive”. In the case of `CC(=O)NC(C1C(=O)CC(C)(C)CC1=O)(C(F)(F)F)C(F)(F)F`, the outcome is reported as “inactive”. For `CCOC(=O)c1oc2ccc(S(=O)(=O)n3nc(-c4ccc(OC)cc4)cc3N)cc2c1C`, the outcome was “inactive”. With `O=C(N/N=C/c1ccc([N+](=O)[O-])o1)c1sc2ccccc2c1Cl` the outcome was “inactive”. With `CC(=O)/C(=N/Nc1ccc([N+](=O)[O-])cc1)N1CCCc2ccccc21` the outcome was “inactive”. For `S=C(NCCc1ccccc1)N/N=C/C1CCCCC1`, the outcome was “inactive”. In the case of `COC(=O)N/N=C/c1cc(C)n(-c2ccc(F)cc2)c1C`, the outcome is reported as “inactive”. For `COCCCN1C(=O)C(=O)/C(=C(/O)c2ccc(C)cc2)C1c1ccccc1` (configuration not stated), the outcome was “inactive”. In the case of `O=C(COC(=O)c1ccccc1)Nc1ccccc1N1CCOCC1`, the outcome is reported as “inactive”. In the case of `CCOC(=S)NC(=O)c1sc2ccccc2c1Cl`, the activation is reported as 398% (active). With `COc1ccc(NC(=S)NCCC(c2ccccc2)c2ccccc2)c(OC)c1` the outcome was “inactive”. For `S=c1sc2c(Cl)ncnc2n1-c1ccccc1`, the activation was 302% (active). In the case of `CCOc1ccc2[nH]c(=O)c(CN(Cc3ccc(C)cc3)C(=O)N3CCCC3)cc2c1`, the outcome is reported as “inactive”. In the case of `O=C(Cn1c(C(F)(F)F)nc2ccccc21)N=Nc1c(O)[nH]c2ccc(Br)cc12`, the outcome is reported as “inactive”. In the case of `S=c1nc[nH]c2c1sc1nc(-c3ccccc3)c3c(c12)CCCC3`, the activation is reported as 456% (active). With `O=c1c2c3c(sc2[nH]c(=S)n1Cc1ccco1)CCC3` the activation was 264% (active). In the case of `Cc1ccsc1/C=N\NC(=O)c1n[nH]c2c1CCC2`, the outcome is reported as “inactive”. In the case of `Cc1cc(/C=N/n2cnnc2)c(C)n1-c1ccc(Cl)cc1Cl`, the outcome is reported as “inactive”. In the case of `O=C(NC(=S)Nc1ccccc1N1CCCC1)c1ccco1`, the activation is reported as 174% (active). For `CC(C)OC(=O)c1c(NS(=O)(=O)c2ccccc2)sc2c1CCCC2`, the activation was 262% (active). With `Fc1ccc(-c2csc(NC(=S)Nc3ccccc3)n2)cc1` the activation was 153% (active). For `O=C(N/N=C/c1ccc2cccc(OCc3ccccc3)c2n1)c1ccc(Br)cc1`, the outcome was “inactive”.

Molecular target: Potassium voltage-gated channel subfamily KQT member 1 (Homo sapiens) (UniProt P51787)
Sequence (P51787 whole entry, looked up): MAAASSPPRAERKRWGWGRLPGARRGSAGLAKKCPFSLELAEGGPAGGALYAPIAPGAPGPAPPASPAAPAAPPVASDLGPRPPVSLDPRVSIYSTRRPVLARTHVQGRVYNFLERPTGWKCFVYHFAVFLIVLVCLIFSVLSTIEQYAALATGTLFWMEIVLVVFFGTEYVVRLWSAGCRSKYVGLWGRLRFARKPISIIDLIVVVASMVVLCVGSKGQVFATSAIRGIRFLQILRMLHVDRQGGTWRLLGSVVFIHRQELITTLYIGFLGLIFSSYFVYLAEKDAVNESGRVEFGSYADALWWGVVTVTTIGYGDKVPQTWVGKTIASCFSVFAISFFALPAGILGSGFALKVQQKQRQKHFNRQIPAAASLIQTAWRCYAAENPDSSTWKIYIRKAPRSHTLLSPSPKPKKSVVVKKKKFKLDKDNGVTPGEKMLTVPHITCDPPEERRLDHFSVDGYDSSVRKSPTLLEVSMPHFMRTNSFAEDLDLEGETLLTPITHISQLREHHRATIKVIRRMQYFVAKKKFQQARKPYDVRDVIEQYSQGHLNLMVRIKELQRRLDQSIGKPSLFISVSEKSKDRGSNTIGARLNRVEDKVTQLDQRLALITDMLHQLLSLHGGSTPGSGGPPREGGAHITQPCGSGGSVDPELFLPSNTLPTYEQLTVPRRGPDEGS
Assay: KCNQ1 potassium channel potentiators, confirmation, FluxOR thallium flux, CHO cells, duplicates (AID 493007);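 as to outcome: cells depolarized by a potassium plus thallium sulfate stimulus after compound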
Settings: KCNQ1 cell line, FluxOR thallium flux fluorescence, at 10 µM; hits give high values, % of reference activator effect, buffer zero
Method in brief: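 Material: KCNQ1-expressing CHO cell line; Incubation: FluxOR dye loading 90 min, compound exposure 20 min, room temperature; Detection: FluxOR Tl+ flux fluorescence, 10 s baseline plus 110 s recording; Read-out: percent activation between buffer and R-L3 responses; Control set: buffer-only wells as 0% and R-L3 activator as 100%; Replication: duplicate wells per compound.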
In the case of `Cc1onc(-c2ccccc2)c1C(=O)NC(=S)NNC(=O)c1ccccc1O`, the potentiation is reported as 17.5% (active). For `CCOC(=O)CNC(=O)N1CCc2ccc(NC(=O)c3ccccc3Cl)cc2C1`, the outcome was “inactive”. With `Cc1cccc(/N=C/c2sc3ccccc3c2O)n1` the outcome was “inactive”. In the case of `N#CC(c1ccccc1)c1ccc2c(C(F)(F)F)cc(C(F)(F)F)nc2n1` (configuration not stated), the potentiation is reported as 129% (active). In the case of `CCc1ccc2oc(C(=O)NC3CCS(=O)(=O)C3)cc(=O)c2c1` (configuration not stated), the outcome is reported as “inactive”. In the case of `Cc1ccccc1C(OCCN(C)C)C1CCCCC1` (configuration not stated), the outcome is reported as “inactive”. For `CC(OC(=O)CC1Sc2ccccc2NC1=O)C(=O)NC1CCCC1` (configuration not stated), the outcome was “inactive”. In the case of `O=C1c2ccccc2C2(c3cc(C(F)(F)F)cc(C(F)(F)F)c3)NCCN12` (configuration not stated), the outcome is reported as “inactive”. With `CCOC(=O)CSC(=S)NC(=O)c1ccc(OC)cc1` the potentiation was 18.5% (active). For `O=C(Nc1nnc(-c2ccco2)o1)c1ccc(Cl)cc1`, the outcome was “inactive”. For `Cc1cccc(-c2nnc(NC(=O)c3ccc(Cl)cc3)o2)c1`, the potentiation was 30% (active). For `O=c1c2c(-c3ccco3)csc2nc(SCc2cn3cccnc3n2)n1-c1ccccc1`, the outcome was “inactive”. In the case of `Cc1nc(=S)c2c([nH]1)-c1ccccc1CC21CCCCC1`, the potentiation is reported as 84.5% (active). For `C=CCn1c(O)c(N=NC(=S)Nc2ccccc2F)c2cc(S(=O)(=O)N3CCOCC3)ccc21`, the potentiation was 26.5% (active). In the case of `CCN(CC)CCn1c(=S)[nH]c2cc(C(=O)NCc3ccc(C)cc3)ccc2c1=O`, the outcome is reported as “inactive”. With `CCOc1ccc2nc(/N=C/c3c(C)[nH]n(-c4ccccc4)c3=O)sc2c1` the potentiation was 360% (active). In the case of `O=S(=O)(NCCOc1ccccc1)c1ccc2ccccc2c1`, the outcome is reported as “inactive”. In the case of `CCOC(=O)c1ccc(N2C(=O)C3ON(c4ccccc4)C(c4ccco4)C3C2=O)cc1` (configuration not stated), the outcome is reported as “inactive”. With `COC(=O)c1sc(NC(=S)NC(=O)c2cccc(C)c2)nc1C` the outcome was “inactive”. In the case of `CC(=O)NC(C1C(=O)CC(C)(C)CC1=O)(C(F)(F)F)C(F)(F)F`, the outcome is reported as “inactive”. In the case of `CCOC(=O)c1oc2ccc(S(=O)(=O)n3nc(-c4ccc(OC)cc4)cc3N)cc2c1C`, the outcome is reported as “inactive”. In the case of `O=C(N/N=C/c1ccc([N+](=O)[O-])o1)c1sc2ccccc2c1Cl`, the outcome is reported as “inactive”. With `CC(=O)/C(=N/Nc1ccc([N+](=O)[O-])cc1)N1CCCc2ccccc21` the outcome was “inactive”. With `S=C(NCCc1ccccc1)N/N=C/C1CCCCC1` the outcome was “inactive”. In the case of `COC(=O)N/N=C/c1cc(C)n(-c2ccc(F)cc2)c1C`, the outcome is reported as “inactive”. With `COCCCN1C(=O)C(=O)/C(=C(/O)c2ccc(C)cc2)C1c1ccccc1` (configuration not stated) the outcome was “inactive”. For `O=C(COC(=O)c1ccccc1)Nc1ccccc1N1CCOCC1`, the outcome was “inactive”. For `CCOC(=S)NC(=O)c1sc2ccccc2c1Cl`, the potentiation was 122% (active). With `COc1ccc(NC(=S)NCCC(c2ccccc2)c2ccccc2)c(OC)c1` the potentiation was 72.5% (active). In the case of `S=c1sc2c(Cl)ncnc2n1-c1ccccc1`, the potentiation is reported as 146% (active). With `CCOc1ccc2[nH]c(=O)c(CN(Cc3ccc(C)cc3)C(=O)N3CCCC3)cc2c1` the outcome was “inactive”. With `O=C(Cn1c(C(F)(F)F)nc2ccccc21)N=Nc1c(O)[nH]c2ccc(Br)cc12` the outcome was “inactive”. In the case of `S=c1nc[nH]c2c1sc1nc(-c3ccccc3)c3c(c12)CCCC3`, the potentiation is reported as 328% (active). In the case of `O=c1c2c3c(sc2[nH]c(=S)n1Cc1ccco1)CCC3`, the potentiation is reported as 108% (active). In the case of `Cc1ccsc1/C=N\NC(=O)c1n[nH]c2c1CCC2`, the outcome is reported as “inactive”. For `Cc1cc(/C=N/n2cnnc2)c(C)n1-c1ccc(Cl)cc1Cl`, the outcome was “inactive”. For `O=C(NC(=S)Nc1ccccc1N1CCCC1)c1ccco1`, the potentiation was 21.5% (active). For `CC(C)OC(=O)c1c(NS(=O)(=O)c2ccccc2)sc2c1CCCC2`, the potentiation was 126% (active). With `Fc1ccc(-c2csc(NC(=S)Nc3ccccc3)n2)cc1` the potentiation was 52.5% (active). With `O=C(N/N=C/c1ccc2cccc(OCc3ccccc3)c2n1)c1ccc(Br)cc1` the potentiation was 23% (active).
